According to ChEMBL document CHEMBL4270642, “Boronic ester-linked macrocyclic lipopeptides as serine protease inhibitors targeting Escherichia coli type I signal peptidase” (Eur J Med Chem, 2018):
Values after ≈ are worked out from the molar mass of the structure shown.

Columns and labels:
Pseudomonas aeruginosa [1] = assay: Antibacterial activity against efflux defective Pseudomonas aeruginosa PAO750 after 16 to 20 hrs by broth microdilution method; assay type: functional
Procedure, shortened: (§1)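 Broth microdilution in cation-adjusted Mueller-Hinton II per EUCAST/CLSI; two-fold compound series 64 down to 0.25 µg/mL final. Inoculum from fresh colonies (non-selective agar, 18-24 h, 35 ± 2 °C), adjusted to 0.5 McFarland, diluted to about 5 × 10^5 CFU/mL final. Static incubation 16-20 h at 35 ± 2 °C; MIC read visually as complete growth inhibition against medium-only wells.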

[2] = biological target: Signal peptidase I (Escherichia coli K-12) (UniProt P00803); assay: Inhibition of Escherichia coli type 1 signal peptidase lepB assessed as residual activity at 0.0098 uM preincubated for 10 mins followed by Dabcyl-VGGTATAYGAFSRPGLE-(EDANS)-OH substrate addition measured after 2 hrs by FRET based assay (reference value: 100%)
Procedure, shortened: (§2)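 EcLepB (about 50 nM estimated) preincubated 10 min with compound. Reaction started with Dabcyl/EDANS FRET peptide at 8 µM final (Km 20 µM). Fluorescence followed continuously at 535 nm, 22 °C, for 2 h. Cleavage rates plotted against inhibitor concentration; IC50 from non-linear regression of sigmoidal dose-response curves.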

Pseudomonas aeruginosa [3] = assay: Antibacterial activity against Pseudomonas aeruginosa PAO1 after 16 to 20 hrs by broth microdilution method; assay type: functional; procedure, shortened: as §1
[4] = biological target: Signal peptidase I (Escherichia coli K-12) (UniProt P00803); assay: Inhibition of Escherichia coli type 1 signal peptidase lepB assessed as residual activity at 0.0195 uM preincubated for 10 mins followed by Dabcyl-VGGTATAYGAFSRPGLE-(EDANS)-OH substrate addition measured after 2 hrs by FRET based assay (reference value: 100%); procedure, shortened: as §2
[5] = biological target: Signal peptidase I (Escherichia coli K-12) (UniProt P00803); assay: Inhibition of Escherichia coli type 1 signal peptidase lepB assessed as residual activity at 0.1563 uM preincubated for 10 mins followed by Dabcyl-VGGTATAYGAFSRPGLE-(EDANS)-OH substrate addition measured after 2 hrs by FRET based assay (reference value: 100%); procedure, shortened: as §2
[6] = biological target: Signal peptidase I (Escherichia coli K-12) (UniProt P00803); assay: Inhibition of Escherichia coli type 1 signal peptidase lepB assessed as residual activity at 5 uM preincubated for 10 mins followed by Dabcyl-VGGTATAYGAFSRPGLE-(EDANS)-OH substrate addition measured after 2 hrs by FRET based assay (reference value: 100%); procedure, shortened: as §2
[7] = biological target: Signal peptidase I (Escherichia coli K-12) (UniProt P00803); assay: Inhibition of Escherichia coli type 1 signal peptidase lepB assessed as residual activity at 0.0012 uM preincubated for 10 mins followed by Dabcyl-VGGTATAYGAFSRPGLE-(EDANS)-OH substrate addition measured after 2 hrs by FRET based assay (reference value: 100%); procedure, shortened: as §2
Escherichia coli [8] = assay: Antibacterial activity against tolC deficient Escherichia coli CH3130 after 16 to 20 hrs by broth microdilution method; assay type: functional; procedure, shortened: as §1
Signal peptidase I = Signal peptidase I (Escherichia coli K-12, UniProt P00803); assay: Inhibition of Escherichia coli type 1 signal peptidase lepB preincubated for 10 mins followed by Dabcyl-VGGTATAYGAFSRPGLE-(EDANS)-OH substrate addition measured after 2 hrs by FRET based assay; procedure, shortened: as §2
HepG2 = assay: Cytotoxicity against human HepG2 cells after 72 hrs by FMSA; assay type: cell-based; settings: HepG2, 72 h
Procedure, shortened: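 HepG2 (ATCC) grown in EMEM with 10% FBS, pen/strep, 2 mM L-glutamine, used up to 20 passages. Seeded at 1000 cells/well, cultured overnight, then dosed acoustically from DMSO stocks. Eight two-fold dilutions in duplicate from top 64 or 32 µM; 72 h at 37 °C, 5% CO2. Fluorescein diacetate hydrolysis read at ex 485/em 530 nm; IC50 by non-linear regression.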

[9] = biological target: Signal peptidase I (Escherichia coli K-12) (UniProt P00803); assay: Inhibition of Escherichia coli type 1 signal peptidase lepB assessed as residual activity at 1.25 uM preincubated for 10 mins followed by Dabcyl-VGGTATAYGAFSRPGLE-(EDANS)-OH substrate addition measured after 2 hrs by FRET based assay (reference value: 100%); procedure, shortened: as §2
[10] = biological target: Signal peptidase I (Escherichia coli K-12) (UniProt P00803); assay: Inhibition of Escherichia coli type 1 signal peptidase lepB assessed as residual activity at 0.0024 uM preincubated for 10 mins followed by Dabcyl-VGGTATAYGAFSRPGLE-(EDANS)-OH substrate addition measured after 2 hrs by FRET based assay (reference value: 100%); procedure, shortened: as §2
[11] = biological target: Signal peptidase I (Escherichia coli K-12) (UniProt P00803); assay: Inhibition of Escherichia coli type 1 signal peptidase lepB assessed as residual activity at 0.0781 uM preincubated for 10 mins followed by Dabcyl-VGGTATAYGAFSRPGLE-(EDANS)-OH substrate addition measured after 2 hrs by FRET based assay (reference value: 100%); procedure, shortened: as §2
Klebsiella pneumoniae = assay: Antibacterial activity against Klebsiella pneumoniae ATCC 13883 after 16 to 20 hrs by broth microdilution method; assay type: functional; procedure, shortened: as §1
[12] = biological target: Signal peptidase I (Escherichia coli K-12) (UniProt P00803); assay: Inhibition of Escherichia coli type 1 signal peptidase lepB assessed as residual activity at 2.5 uM preincubated for 10 mins followed by Dabcyl-VGGTATAYGAFSRPGLE-(EDANS)-OH substrate addition measured after 2 hrs by FRET based assay (reference value: 100%); procedure, shortened: as §2
[13] = biological target: Signal peptidase I (Escherichia coli K-12) (UniProt P00803); assay: Inhibition of Escherichia coli type 1 signal peptidase lepB assessed as residual activity at 0.625 uM preincubated for 10 mins followed by Dabcyl-VGGTATAYGAFSRPGLE-(EDANS)-OH substrate addition measured after 2 hrs by FRET based assay (reference value: 100%); procedure, shortened: as §2
[14] = biological target: Signal peptidase I (Escherichia coli K-12) (UniProt P00803); assay: Inhibition of Escherichia coli type 1 signal peptidase lepB assessed as residual activity at 10 uM preincubated for 10 mins followed by Dabcyl-VGGTATAYGAFSRPGLE-(EDANS)-OH substrate addition measured after 2 hrs by FRET based assay (reference value: 100%); procedure, shortened: as §2
[15] = biological target: Signal peptidase I (Escherichia coli K-12) (UniProt P00803); assay: Inhibition of Escherichia coli type 1 signal peptidase lepB assessed as residual activity at 0.0049 uM preincubated for 10 mins followed by Dabcyl-VGGTATAYGAFSRPGLE-(EDANS)-OH substrate addition measured after 2 hrs by FRET based assay (reference value: 100%); procedure, shortened: as §2
[16] = biological target: Signal peptidase I (Escherichia coli K-12) (UniProt P00803); assay: Inhibition of Escherichia coli type 1 signal peptidase lepB assessed as residual activity at 0.0391 uM preincubated for 10 mins followed by Dabcyl-VGGTATAYGAFSRPGLE-(EDANS)-OH substrate addition measured after 2 hrs by FRET based assay (reference value: 100%); procedure, shortened: as §2
[17] = biological target: Signal peptidase I (Escherichia coli K-12) (UniProt P00803); assay: Inhibition of Escherichia coli type 1 signal peptidase lepB assessed as residual activity at 0.3125 uM preincubated for 10 mins followed by Dabcyl-VGGTATAYGAFSRPGLE-(EDANS)-OH substrate addition measured after 2 hrs by FRET based assay (reference value: 100%); procedure, shortened: as §2
Staphylococcus aureus = assay: Antibacterial activity against Staphylococcus aureus ATCC 29213 after 16 to 20 hrs by broth microdilution method; assay type: functional; procedure, shortened: as §1
Escherichia coli [18] = assay: Antibacterial activity against Escherichia coli D22 CGSG 5163 harboring Ips mutant after 16 to 20 hrs by broth microdilution method; assay type: functional
Procedure, shortened: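 Broth microdilution in cation-adjusted Mueller-Hinton II broth, following EUCAST and CLSI guidelines. Two-fold series at final concentrations 64 down to 0.25 µg/mL, with medium-only and growth controls. Inoculum from fresh colonies (18-24 h, 35 °C ± 2 °C) adjusted to 0.5 McFarland, final ≈5 × 10^5 CFU/mL. Plates incubated unshaken 16-20 h at 35 °C ± 2 °C. MIC read visually as complete inhibition of growth.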

Acinetobacter baumannii = assay: Antibacterial activity against Acinetobacter baumannii ATCC 19606 after 16 to 20 hrs by broth microdilution method; assay type: functional; settings: ATCC 19606 = CIP 70.34 = JCM 6841; procedure, shortened: as §1
[19] = biological target: Signal peptidase I (Escherichia coli K-12) (UniProt P00803); assay: Inhibition of Escherichia coli type 1 signal peptidase lepB assessed as residual activity at 0.0006 uM preincubated for 10 mins followed by Dabcyl-VGGTATAYGAFSRPGLE-(EDANS)-OH substrate addition measured after 2 hrs by FRET based assay (reference value: 100%); procedure, shortened: as §2
Escherichia coli [20] = assay: Antibacterial activity against Escherichia coli ATCC 25922 after 16 to 20 hrs by broth microdilution method; assay type: functional; procedure, shortened: as §1
[21] = Hemolytic activity in human RBC at 100 uM after 45 mins by spectrophotometric method relative to control; assay type: ADME, cell-based, Erythrocyte; settings: red blood cells (erythrocytes), read-out: Activity
Procedure, shortened: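 Heparinized human blood; red cells washed three times in Tyrode buffer pH 7.4. Compound at 100 µM final with 1% DMSO and 50% RBC, shaken (250 rpm) 45 min at 37 °C. Cells pelleted (1000 × g, 10 min); supernatant haemoglobin at 540 nm. Percent lysis relative to buffer-only and 2% Triton X-100 controls.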

Signal peptidase I (Escherichia coli K-12), sequence (P00803 whole entry): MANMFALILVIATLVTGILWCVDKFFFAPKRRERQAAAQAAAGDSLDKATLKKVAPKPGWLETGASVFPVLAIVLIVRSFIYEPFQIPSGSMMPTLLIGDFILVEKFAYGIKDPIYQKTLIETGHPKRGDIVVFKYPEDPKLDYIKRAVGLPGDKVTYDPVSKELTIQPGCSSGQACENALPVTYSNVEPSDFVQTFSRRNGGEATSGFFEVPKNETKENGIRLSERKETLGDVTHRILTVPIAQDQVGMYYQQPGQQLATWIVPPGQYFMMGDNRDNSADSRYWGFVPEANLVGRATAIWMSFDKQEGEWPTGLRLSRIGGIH
Signal peptidase I, sequence (P00803 whole entry): as above

For `CCCCCCc1ccc(-c2ccc(C(=O)N[C@@H](CCCN)C(=O)N[C@H](C(=O)N[C@@H](C)C(=O)N[C@H]3Cc4cn(nn4)CCO[C@@H]4C[C@@H]5OB(O[C@@H]5C4)[C@H](C)NC3=O)[C@@H](C)O)cc2)cc1`, the MIC (Pseudomonas aeruginosa [1]) was 32 µg/mL (≈ 36.1 µM), the Activity [2] was 94.3% and the MIC (Pseudomonas aeruginosa [3]) was 64 µg/mL (≈ 72.2 µM). For the same compound, the Activity [4] was 84.3%, the Activity [5] was 57.6% and the Activity [6] was 4%. The Activity [7] was 90.7%, the MIC (Escherichia coli [8]) was 4 µg/mL (≈ 4.52 µM) and the IC50 (Signal peptidase I) was 0.175 µM. For the same compound, the IC50 (HepG2) was 8 µM, the Activity [9] was 42.2% and the Activity [10] was 90.6%. The Activity [11] was 65.2%, the MIC (Klebsiella pneumoniae) was 8 µg/mL (≈ 9.03 µM) and the Activity [12] was 27.1%. The Activity [13] was 27.1%, the Activity [14] was -2.5% and the Activity [15] was 91%. For the same compound, the Activity [16] was 77.8%, the Activity [17] was 39.1% and the MIC (Staphylococcus aureus) was 2 µg/mL (≈ 2.26 µM). For the same compound, the MIC (Escherichia coli [18]) was 4 µg/mL (≈ 4.52 µM), the MIC (Acinetobacter baumannii) was 8 µg/mL (≈ 9.03 µM) and the Activity [19] was 95.3%. The MIC (Escherichia coli [20]) was 16 µg/mL (≈ 18.1 µM) and the hemolysis at 0.75 h, 100 µM [21] was 10.6%.

In the case of `CCCCCCc1ccc(-c2ccc(C(=O)N[C@@H](CCCN)C(=O)N[C@H](C(=O)N[C@@H](C)C(=O)N[C@H]3Cc4cn(nn4)CCCN4C[C@@H]5OB(O[C@@H]5C4)[C@H](C)NC3=O)[C@@H](C)O)cc2)cc1`, the MIC (Pseudomonas aeruginosa [1]) is reported as 64 µg/mL (≈ 72.3 µM), the Activity [2] is reported as 76.7% and the MIC (Pseudomonas aeruginosa [3]) is reported as over 64 µg/mL. It also gave an Activity [4] of 68.6%, an Activity [5] of 47.3% and an Activity [6] of 14.9%. It also gave an Activity [7] of 85.6%, an MIC (Escherichia coli [8]) of 8 µg/mL (≈ 9.04 µM) and an IC50 (Signal peptidase I) of 0.105 µM. The IC50 (HepG2) was 4 µM, the Activity [9] was 32.8% and the Activity [10] was 86.2%. The Activity [11] was 42.8%, the MIC (Klebsiella pneumoniae) was 32 µg/mL (≈ 36.2 µM) and the Activity [12] was 28.1%. The Activity [13] was 35.3%, the Activity [14] was 5.6% and the Activity [15] was 80.9%. For the same compound, the Activity [16] was 47.9%, the Activity [17] was 43% and the MIC (Staphylococcus aureus) was 32 µg/mL (≈ 36.2 µM). The MIC (Escherichia coli [18]) was 8 µg/mL (≈ 9.04 µM), the MIC (Acinetobacter baumannii) was 16 µg/mL (≈ 18.1 µM) and the Activity [19] was 89.5%. For the same compound, the MIC (Escherichia coli [20]) was 32 µg/mL (≈ 36.2 µM) and the hemolysis at 0.75 h, 100 µM [21] was 17.4%.
